# Screening results (PubChem BioAssay)
# GSTO1 inh – blocks human GSTO1 in RBBP9 counter-screen; P78417; recombinant GSTO1, activity-based probe fluorescence polarization; inhibition, % at 5.96 µM; 300,000 compounds, 1.1% hits; AID 1974;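 active = inhibition above the campaign mean inhibition plus 3 SD, cut at about 35% in these data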;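 also: 0% = GSTO1-1 with DMSO and 100% = wells lacking GSTO1-1 enzyme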
# Target sequence (P78417 whole entry, looked up): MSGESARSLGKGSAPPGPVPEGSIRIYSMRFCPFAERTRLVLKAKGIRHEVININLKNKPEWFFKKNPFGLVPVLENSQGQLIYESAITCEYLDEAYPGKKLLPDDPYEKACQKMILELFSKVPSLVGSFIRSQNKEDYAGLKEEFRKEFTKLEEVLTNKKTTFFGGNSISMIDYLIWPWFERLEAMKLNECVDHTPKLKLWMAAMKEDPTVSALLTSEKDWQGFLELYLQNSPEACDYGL
# TDP2 absorb – blocks human TDP2 phosphodiesterase activity; AID 720702; 370,000 compounds, 0.34% hits; O95551; recombinant TDP2, T5PNP hydrolysis, p-nitrophenol absorbance 415 nm; inhibition, % at 12.8 µM;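 active = inhibition above the mean of all tested compounds plus 3 SD, set per campaign, cut at about 25% in these data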;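 also: 0% = DMSO with enzyme and 100% = buffer with substrate but no TDP2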
# Target sequence (O95551 whole entry, looked up): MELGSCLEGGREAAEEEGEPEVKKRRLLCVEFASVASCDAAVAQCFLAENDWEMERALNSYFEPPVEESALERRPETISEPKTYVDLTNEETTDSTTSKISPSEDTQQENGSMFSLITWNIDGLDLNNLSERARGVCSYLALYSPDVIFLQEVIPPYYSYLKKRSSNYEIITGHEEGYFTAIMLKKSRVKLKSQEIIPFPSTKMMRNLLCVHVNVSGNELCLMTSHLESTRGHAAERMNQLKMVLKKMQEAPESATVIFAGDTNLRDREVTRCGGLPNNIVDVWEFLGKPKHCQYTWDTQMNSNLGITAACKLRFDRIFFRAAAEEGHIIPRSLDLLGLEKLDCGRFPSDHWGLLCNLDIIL
#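 Evaluation: % inhibition relative to enzyme-containing and enzyme-free wells. Material: recombinant human TDP2. Benchmarks: enzyme-free and DMSO wells. Timing: enzyme reaction with compound for 2 h at 37 °C. Compound dosing: 12.8 µM only. Measured by: p-Nitrophenol epi absorbance. Reagent: T5PNP substrate at 5 mM, a TopII-DNA adduct mimic. Replication: single well per compound.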
# PRMT1 inh – PRMT1 (human) inhibition, primary screen; Q99873; recombinant PRMT1, activity-based probe fluorescence polarization; inhibition, % at 2.79 µM; 370,000 compounds, 1.3% hits;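 active = inhibition above about 21% made by adding two undisclosed values, limit read from the data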
# PAD4 FP inh – inhibitors of human PAD4; AID 485272; recombinant PAD4, RCA probe fluorescence polarization; Q9UM07; 330,000 compounds, 0.41% hits; inhibition, % at 6.36 µM;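 active = percent inhibition above a cutoff equal to the mean of all tested compounds plus 3 SD, cut at about 15% in these data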;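 also: 0% = PAD4 with RCA probe and DMSO and 100% = probe without PAD4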
# Fh CTSL1 inh – cathepsin L1 inhibition, PFM18AAP counter-screen; recombinant F. hepatica cathepsin L1, Z-Leu-Arg-MCA fluorescence; inhibition, % at 5.96 µM; 300,000 compounds, 0.49% hits; AID 1906;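 active = inhibition above the mean of all tested compounds plus 3 SD, set per screening campaign, cut at about 17% in these data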;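 also: 0% = plate median of test compound wells and 100% = 1 µM Z-Phe-Ala-diazomethylketone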
# PRMT1 confirm – confirmation of human PRMT1 inhibitors; shares compounds with PRMT1 inh; recombinant His-PRMT1, activity-based probe fluorescence polarization; inhibition, % at 2.79 µM; 3,300 compounds, 42% hits;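 active = mean inhibition across replicates above the hit cutoff derived for the earlier primary screen, cut at about 22% in these data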
# An asterisk follows results filed as active; . = no result shown. An excerpt weighted towards active compounds, which were near 2.5% of everything screened.
SMILES,GSTO1 inh,TDP2 absorb,PRMT1 inh,PAD4 FP inh,Fh CTSL1 inh,PRMT1 confirm
CCCC1CCC(C2=N/C(=C\c3ccc(OC)c(OC)c3)C(=O)O2)CC1 (centres undefined),-2.3,-2.8,-2.9,0.4,2.9,.
COc1ccc(N2C(=O)CC(N(C)CCc3ccc(OC)c(OC)c3)C2=O)cc1 (centres undefined),3.4,-5.9,47.6*,2.3,-0.2,2.8
Cc1ccc2nc(SCC(=O)N/N=C/c3ccco3)cc(C)c2c1,-2.4,-5.4,-0.2,4.3,-1.4,.
COc1cccc(NC(=S)NC(=O)c2cccnc2)c1,-1.7,-1.8,2.5,-1.3,1.3,.
Cc1cc2cc(CNC(=O)c3ccco3)ccc2n1C,14.8,6.0,35.8*,9.4,-0.9,2.0
O=[N+]([O-])c1ccc(O)c(N=Cc2sc3ccccc3c2O)c1,-2.4,-14.2,65.9*,-11.3,3.3,44.5*
O=C(C=Cc1ccccc1Cl)c1ccccc1,.,2.4,1.4,.,.,.
CCOC(=O)c1c(-n2c(C)cc(C=O)c2C)sc2c1CCCC2,3.1,-7.7,-1.9,-4.4,1.5,.
CC1(C)CC(=O)C=C(NNC(=O)c2ccccc2)C1,5.7,3.2,1.1,0.8,0.4,.
COc1cc(C=Nn2c(-c3ccc(F)cc3)n[nH]c2=S)ccc1OCc1ccccc1,.,-0.1,5.5,.,.,.
C=CCN(C)CC#Cc1ccc(OC)cc1,.,2.3,-1.6,.,.,.
[N-]=C=C1C(=S)NC(=O)[C@H]([n+]2ccccc2)[C@H]1c1ccc(Cl)cc1,-9.5,15.1,25.4*,-1.9,1.6,31.6*
Cc1cc2cc(C(c3nnnn3Cc3ccco3)N3CCc4ccccc4C3)c(=O)[nH]c2cc1C (centres undefined),-2.1,-3.2,69.3*,-8.4,-4.6,66.3*
COc1ccc(N2C(=O)CC(Sc3n[nH]c(-c4ccccc4)n3)C2=O)cc1 (centres undefined),0.5,10.9,30.0*,2.5,-1.2,75.1*
CC(C)N(C(=O)c1nn(C)c2c1CSc1ccccc1-2)C1CCCCC1,0.8,-9.2,39.3*,-4.6,2.8,13.8
COC(=O)C(CC(=O)c1ccc(Br)cc1)n1nc(C)cc1C (centres undefined),1.5,-3.4,76.9*,-2.2,-7.0,7.5
CCN(CC)c1ccc(/C=C(/C#N)c2nc3ccccc3[nH]2)c(OC(C)C)c1,11.4,1.4,40.7*,-10.1,10.5,12.6
O=C(O)c1ccc(C=Nn2c(-c3ccc(F)cc3)n[nH]c2=S)cc1,.,-3.6,0.0,.,.,.
Cc1noc(C)c1C(=O)OC(C)C(=O)Nc1ccc([N+](=O)[O-])cc1C(F)(F)F (centres undefined),.,-1.5,4.0,.,.,.
O=C1CCC2(CCC(c3ccccc3)CC2)N1CC[C@@H](O)c1ccccc1 (some centres undefined),.,6.6,-1.3,.,.,.
CCN1CC=C2C(C#N)=C(N)C(C#N)(C#N)[C@H](c3cccc(OC)c3OC)[C@H]2C1,6.4,-11.3,36.8*,-0.8,5.3,10.2
C[C@H]1[C@@H](OC(=O)N2CCOCC2)CC[C@@]23CCCN2C(=O)CCC[C@@H]13,.,7.1,-4.2,.,.,.
Cc1ccc(S(=O)(=O)N(CC(=O)NCC2CCCO2)c2cccc([N+](=O)[O-])c2)cc1 (centres undefined),10.6,-0.4,2.2,4.7,6.4,.
Cc1ccc(C(=O)Nc2cccc(O)c2)cc1S(=O)(=O)N1CCCCCC1,-9.0,18.6,-3.6,3.1,-15.1,.
COC(=O)[C@]12C[C@H](CC(=O)N3CCN(C(=O)C4CC4)CC3)C(=O)N(CCc3ccc(OC)c(OC)c3)C1=C[C@H](C(C)(C)C)O[C@@H]2C,.,1.5,0.7,.,.,.
SMILES,GSTO1 inh,TDP2 absorb,PRMT1 inh,PAD4 FP inh,Fh CTSL1 inh,PRMT1 confirm
Cc1ccc2c(c1)-c1c(cnn1CC(=O)NCCc1ccccc1F)CO2,.,-1.5,-2.7,.,.,.
O=C(O)CCC(=O)c1ccc2c(c1)OCCO2,4.4,-6.3,0.0,4.2,0.8,.
O=C(NNc1nc2ccccc2s1)Nc1ccc(F)cc1,0.9,1.0,-1.7,-2.0,-7.8,.
O=C(COC(=O)c1ccc2ncsc2c1)NC(=O)c1ccccc1,-0.2,11.3,26.9*,3.7,-6.8,2.2
CC(=O)C1=C(C)NC(SCC(=O)Nc2nccs2)=C(C#N)C1c1ccccc1Cl (centres undefined),2.1,-6.0,26.3*,4.2,6.4,0.3
Cc1ccc(C(=O)Nc2nc(-c3ccccn3)cs2)s1,.,-16.2,-3.9,1.8,.,.
Cc1cc2nc(-c3ccco3)c(Cc3ccccc3C(F)(F)F)n2c(C)c1Br,.,5.7,35.7*,.,.,17.0
CCOC(=O)CC1(CCc2ccccc2)Oc2ccccc2O1,.,-7.2,-4.0,.,.,.
CCc1ccccc1N1CSC2=C(C#N)C(c3ccccc3F)CC(=O)N2C1 (centres undefined),8.1,5.4,53.6*,-4.3,2.6,42.5*
Oc1ccccc1C(=S)N1CCCCC1,15.5,0.9,36.4*,-1.6,-3.3,19.9
CC(=O)C1=C(O)C(=O)N(CCc2c[nH]c3ccccc23)C1c1ccco1 (centres undefined),5.2,7.2,28.4*,-5.9,2.0,5.3
C[C@H]1[C@@H](NC(=O)C(c2ccccc2)c2ccccc2)CC[C@@]23CCCN2C(=O)CCC[C@@H]13,.,11.0,0.2,.,.,.
CC1=NN(c2cccc([N+](=O)[O-])c2)C(=O)C1,23.9,6.8,3.2,-13.6,-3.8,.
CCc1c(O)nc(SCC(=O)Nc2nc3ccccc3s2)n(-c2ccccc2)c1=O,-3.4,5.1,38.4*,5.9,6.7,42.4*
CC1=CC(=O)C(C2CCCCC2)=C/C1=N\OS(=O)(=O)c1ccccc1,.,12.7,50.6*,.,.,13.1
C#CCN1CC(N(C)CCOC(=O)c2cc(C)cc(C)c2)CS1(=O)=O (centres undefined),.,-2.2,-1.6,.,.,.
CN(C)CC1CC/C(=C\c2ccc(O)cc2)C1=O (centres undefined),.,0.3,53.4*,.,.,45.1*
CCOc1ccc(CCNC(=O)c2ccc3[nH]ccc3c2)cc1OCC,.,7.1,3.9,.,.,.
O=C(CSc1nc2[nH]c(=O)cc(O)c2s1)Nc1nccs1,.,2.1,25.2*,-1.8,.,0.1
N#Cc1ccc(Cn2ccc3ccc(-c4ccc5ccn(C(=O)c6ccccc6)c5c4)cc32)cc1,.,4.0,0.0,.,.,.
CCOC(=O)c1c(C)nc(SCC(N)=O)c(C#N)c1-c1ccccc1,-8.9,-8.7,34.8*,2.6,-0.1,-5.0
CCN(CC)S(=O)(=O)c1ccc(C(=O)NCc2n[nH]c(=S)n2-c2ccc(Cl)c(Cl)c2)cc1,4.7,10.5,28.1*,-9.8,1.5,2.2
Cc1ccc(C=Nn2c(-c3n[nH]c4c3CCC4)n[nH]c2=S)o1,.,1.1,13.1,.,.,.
COc1ccc2ccccc2c1C=NNC(=O)c1cc(-c2ccc(C)c(C)c2)n[nH]1,.,9.0,-3.9,.,.,.
CN(C)CCC(=O)C(Cc1ccccc1)c1ccccc1 (centres undefined),-4.6,-21.2,42.1*,-1.7,4.4,31.7*
CCCCNC(=O)NS(=O)(=O)c1ccc(NC(=O)CSc2nnc(-c3cccs3)n2-c2ccc(OC)cc2)cc1,.,2.0,1.1,.,.,.
